M1 antag – blocks human M1 muscarinic receptor; inhibition, % at 3 µM; CHO-K1 hM1, Fluo-8 calcium fluorescence, ACh EC80 antagonist; 360,000 tested, 1.3% active;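 active = percent inhibition above its own plate's cutoff, namely the mean of that plate's compound wells plus 3 SD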;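 note: peak over basal fluorescence ratio during 140 s after agonist addition; 0% = ACh EC80 plus DMSO and 100% = DMSO alone without agonist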
Target sequence (P11229 whole entry, looked up): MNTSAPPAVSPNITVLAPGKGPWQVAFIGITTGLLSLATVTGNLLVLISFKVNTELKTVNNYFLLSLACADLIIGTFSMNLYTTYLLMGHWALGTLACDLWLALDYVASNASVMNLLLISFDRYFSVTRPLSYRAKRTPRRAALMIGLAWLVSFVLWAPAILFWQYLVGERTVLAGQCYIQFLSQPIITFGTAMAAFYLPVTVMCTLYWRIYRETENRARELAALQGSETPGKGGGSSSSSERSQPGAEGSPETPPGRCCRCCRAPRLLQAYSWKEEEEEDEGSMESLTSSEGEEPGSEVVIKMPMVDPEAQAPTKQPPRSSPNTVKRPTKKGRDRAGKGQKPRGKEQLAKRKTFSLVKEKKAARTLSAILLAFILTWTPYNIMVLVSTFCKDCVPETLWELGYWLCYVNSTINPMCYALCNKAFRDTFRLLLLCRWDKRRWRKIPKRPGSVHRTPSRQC
M5 PAM – CHRM5 positive allosteric modulation; P08912; CHO-K1 hM5, Fluo-8 calcium, ACh EC20 PAM; 0% = ACh EC20, 100% = ACh EC100; activation, % at 3 µM; 360,000 tested, 0.3% active; AID 624038;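 active = activation above the run cutoff, the mean activation of all test compounds plus 3 SD, cut at about 18% in these data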
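Probe or stimulus: acetylcholine, EC20 level; Assay system: human M5 receptor in CHO-K1 cells; Schedule: compound preincubation 140 s before EC20 acetylcholine addition; Technique: intracellular calcium via Fluo-8 fluorescence; Dosing: single-point, 3 µM nominal; Read-out basis: percent activation from peak-over-basal fluorescence ratio, scaled EC20-to-EC100 acetylcholine; Repeats: one well per compound, no replicates.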
CHRM1 PAM – positive allosteric modulators of human M1 muscarinic receptor; P11229; CHO-K1 hM1, Fluo-8 calcium fluorescence, ACh EC20; 0% = ACh EC20, 100% = maximal ACh; activation, % at 3 µM; 360,000 tested, 0.088% active; AID 588819; in the data active = activation above about 19%, passing the limit was not always enough
M5 antag – blocks acetylcholine activation of human M5 receptor; P08912; inhibition, % at 3 µM; AID 624040; CHO-hM5 cells, Fluo-8 calcium fluorescence, ACh EC80; 360,000 tested, 0.59% active;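 active = inhibition above a per-plate cutoff, the mean of that plate's test compounds plus 3 SD, cut at about 27% in these data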;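 note: 0% = acetylcholine EC80 with DMSO and 100% = DMSO without agonist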
M1 ag – activates human CHRM1 receptor. P11229. CHO-K1 hM1, Fluo-8 calcium fluorescence, agonist mode; 0% DMSO, 100% acetylcholine EC100. activation, % at 3 µM. 360,000 tested, 0.33% active. AID 588814;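 active = activation above the run's mean compound activation plus 3 SD, cut at about 16% in these data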;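 note: peak over basal fluorescence ratio within a 140 s kinetic read after compound addition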
M5 ag – agonists of human muscarinic M5 receptor (CHRM5); P08912; CHO-K1 hM5 cells, Fluo-8 calcium fluorescence; 0% DMSO wells, 100% maximal acetylcholine response; activation, % at 3 µM; 360,000 tested, 0.19% active; AID 624037;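 active = activation above the run's mean over test compounds plus 3 SD, cut at about 23% in these data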;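 note: signal is peak over basal fluorescence ratio across the kinetic read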
Starred values were filed as active, the others as inactive; . = not tested or not shown. Hits are enriched below; roughly 2.2% of the tested compounds scored in any of these assays.

SMILES	M1 antag	M5 PAM	CHRM1 PAM	M5 antag	M1 ag	M5 ag
COC(=O)C1CCCCN1C(=O)c1cc(COc2cccc3cnccc23)on1 (configuration not stated)	43*	-24	-15	21	1	8
O=c1c2ccccc2nc(COc2ccccc2)n1/N=C/c1cn[nH]c1-c1ccccc1	28*	-15	-10	15	-4	1
CCCCN(C)C1=CC2=CC(=C(C#N)C#N)CCC2CC1 (configuration not stated)	101*	-24	-28	84*	670*	670*
O=C(Nc1ccc2nc(-c3cccs3)c(-c3cccs3)nc2c1)N1CCOCC1	78*	-21	-21	11	-4	-6
CSc1nc(C)c(C(=O)C[n+]2ccccc2C)cc1C#N	40*	-2	-19	15	-6	-16
O=[N+]([O-])c1ccc(N/N=C2\CC3CC=CC23)c([N+](=O)[O-])c1 (configuration not stated)	14	-7	-5	13	-4	7
Cc1ccc(C)c(N2CCN(C(=O)CCCn3ncn4c(cc5occc54)c3=O)CC2)c1	4	-8	2	12	-2	0
CC(NC(=O)COC(=O)c1ccc([N+](=O)[O-])s1)c1ccccc1 (configuration not stated)	-4	32*	5	9	-1	1
Cc1cc(C)cc(OCC(=O)OCC(=O)N2CCc3ccccc32)c1	-13	4	4	-3	-3	-2
CS(=O)(=O)c1ccc(C(=O)OC2CCOC2=O)cc1[N+](=O)[O-] (configuration not stated)	3	3	5	0	-2	0
CC(C)=CCN1CCN(Cc2nc(-c3ccccc3)cs2)CC1CCO (configuration not stated)	34*	2	-22	-2	-7	-13
CCCCc1c(Cc2ccccc2)ncn1CCc1ccccc1OC	.	-22	.	21	.	-1
O=[N+]([O-])c1ccc(C(=S)N2CCC(Cc3ccccc3)CC2)cc1	7	-4	-9	2	-5	-2
O=C1CCC(=O)N1N1C(=O)C2C3c4ccccc4C(c4ccccc43)C2C1=O (configuration not stated)	3	22*	-1	-4	-9	1
N#C/C(=C/c1ccc(N2CCOCC2)o1)c1ccc(Br)cc1	21	-10	-6	19	6	6
CCN1C(=NCc2ccc(OC)cc2)N[C@@H](c2ccccc2)[C@H](C(=O)OC)[C@H]1C	10	2	-10	-4	-6	5
CCOC(=O)Cc1csc(NC(=O)CSc2ncnc3c2cnn3-c2ccccc2Cl)n1	28*	-21	-12	14	0	0
Cc1nc2ccc(S(=O)(=O)Nc3cc(-c4nc5cccnc5s4)ccc3C)cc2s1	7	-6	-8	5	-5	2
CCOc1ccc(/C=C/C(O)=C2/C(=O)N(C)C3(C)CC2c2ccccc2O3)cc1OC (configuration not stated)	1	7	-2	1	-3	-1
Clc1ccc(-c2nnc(COc3ncnc4ccccc34)o2)cc1	-3	2	3	16	-5	-2
Cc1ccc(C2C(C#N)=C(N)SC(N)=C2C#N)c(C)c1	12	-4	-3	5	20*	15
O=C(Nc1cccc(S(=O)(=O)N2CCOCC2)c1)c1cc(S(=O)(=O)N2CCOCC2)c(Cl)cc1Cl	36*	-41	-12	25	-1	4
CCN1/C(=C/c2ccc3cc(C)ccc3[n+]2CC)Sc2cc(C)ccc21	67*	-22	-18	42*	26*	8
CCOC(=O)C1CCCN(C(=O)COc2ccc(C(=O)c3ccccc3)cc2)C1 (configuration not stated)	-4	-3	1	-4	0	3
CC(C)CC1C(=O)N(Cc2cn(CC3CCCCC3)nn2)CCS(=O)(=O)N1Cc1ccc(-c2ccncc2)cc1 (configuration not stated)	12	-1	5	4	19*	0
SMILES	M1 antag	M5 PAM	CHRM1 PAM	M5 antag	M1 ag	M5 ag
CCOc1ccccc1NC(=O)CN1C(=O)COc2ccc(C)cc21	-11	-10	2	3	2	1
CC1CCN(C(=O)CCn2c(=O)oc3ccc(Cl)cc32)CC1	-22	0	28*	-10	2	1
CC(c1ccon1)N(C)C(=O)c1ccc2nc(Cc3cccc(Cl)c3)oc2c1 (configuration not stated)	6	2	12	0	5	-1
Cn1nc(C(=O)NCc2cccnc2)c2ccccc2c1=O	3	20*	0	12	-4	0
CC1CCC(C(C)C)C(OCC(O)C[N+]2(C)CCCCC2)C1 (configuration not stated)	76*	-14	-23	4	-6	-13
O=C(NC1CC2CCCC(C1)N2C(=O)Nc1ccc(F)cc1)c1ccccc1 (configuration not stated)	-11	6	7	8	-3	-5
Cc1c(CCC(=O)O)c(=O)oc2cc3occ(-c4ccc(F)cc4)c3cc12	4	35*	3	38*	0	-1
O=c1oc(=O)c2ccccc2c2ccccc12	-4	3	5	14	-1	2
CCN1CCN(CC(=O)Nc2ccc(S(=O)(=O)N3C(C)CCCC3C)cc2)CC1 (configuration not stated)	24*	-1	-24	12	-11	-7
O=C1CCC(C(=O)OCc2ccccc2)N1 (configuration not stated)	0	-7	-2	14	-5	-2
O=C(COC(=O)c1ccc2ccccc2c1)NCc1ccccc1	-16	2	6	1	-1	0
O=C1c2ccccc2C(=O)N1CCC1=CCCCC1	-21	19*	-1	-9	-3	-6
Cc1ccc(NC(=O)c2snc3ccc(Cl)cc23)cc1C	-1	-12	-9	31*	-12	-7
O=C(Nc1nnc(-c2ccccc2)o1)c1nc2ccccc2s1	-2	4	-9	1	66*	-1

Screens: PubChem, The Scripps Research Institute Molecular Screening Center
